# Data from ChEMBL document CHEMBL4513216, “Probing the Open Global Health Chemical Diversity Library for Multistage-Active Starting Points for Next-Generation Antimalarials” (ACS Infect Dis, 2020).
# Assay: Toxicity liver stage against HepG2, at 10uM
# Assay type: cell-based
# Design: test concentration 10 uM, cell line HepG2-A16-CD81EGFP
# Conditions: human, HepG2-A16-CD81EGFP cells; read-out: INHIBITION
# How it was run: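 Uninfected HepG2-A16-CD81EGFP cells, 3 × 10^3 per well, 1536-well, plated on prespotted compound at 10 μM final, parasite-free screening media added to match infected plates; puromycin 10 μM positive, DMSO 0.5% negative; run in parallel with 48 h PbLuc assay at 37 °C, 5% CO2; viability by CellTiter-Glo luminescence, normalized to controls.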
row,SMILES,cytotoxicity at 10 µM [%]
1,O=C(CCc1ccccc1)NC1CCC2(CCC(=O)N2)CC1 (stereo not given),1.35
2,Cc1cccc(CNC[C@H]2COCc3nc4cccnc4n32)n1,-1.79
3,O[C@H]1CC[C@@H](Cc2cc(-c3ccccc3)on2)O[C@@H]1CNCC1CC1,-6.21
4,Cn1cnc2c1CCN(Cc1nc(COc3ccc(F)cc3)no1)C2,-7.22
5,O=S(=O)(C1CC1)N1CCC2(CC1)CN(Cc1nccs1)CCO2,8.1
6,Cc1nc(CN2CCCC(NCc3ccsc3)C2)no1 (stereo not given),0.504
7,CC(C)[C@@H]1CN(C(=O)C2(c3ccccc3)CC2)C[C@H]1C(=O)O,3.61
8,Cc1ccc(N2CCCC(N3CCN(CC(F)F)CC3)C2=O)cc1 (stereo not given),1.66
9,CCOCC(=O)N1CCC(c2nccn2C)CC1,-53.4
10,Clc1ccc(-n2nnnc2C2(NCc3ccco3)CCCCC2)cc1,15.7
11,CC(O)Cc1cn(CC2CCN(c3nccc4occc34)CC2)nn1 (stereo not given),-6.64
12,O=C(c1ccncc1)N1CCN2C[C@H](Oc3cccc(F)c3)C[C@H]2C1,8.28
13,Cc1oc(-c2ccsc2)nc1CC(=O)NCC(=O)Nc1cn[nH]c1,-1.36
14,CC(C)c1ccc(N2CCc3onc(-c4ccc(F)c(F)c4)c3C2)nn1,0.324
15,O=C(c1cccnc1O)N1CCC(COc2ccccc2)CC1,9.53
16,Cc1nc(C)n(C2CCCN(C(=O)COc3cccc(C#N)c3)C2)n1 (stereo not given),1.08
17,Cn1cc(S(=O)(=O)N2CCN(S(=O)(=O)c3ccc(Br)s3)CC2)cn1,11.8
18,CC(=O)N1CCCN(C(=O)c2ccn(-c3cccc(Cl)c3)n2)CC1,-1.37
19,CC1CN(C(=O)NCc2cccc(C#N)c2)CCN1CC(F)(F)F (stereo not given),-6.68
20,O=C(Cc1ccncc1)N1C[C@@H]2CC[C@H]1CN(Cc1cccnc1)C2,2.89
21,Cc1ccc(C(=O)NS(=O)(=O)Cc2ccon2)c(C)c1,-3.16
22,COc1ccc(OC)c(CNC2CCCN(c3cccnn3)C2)c1 (stereo not given),-4.67

row,SMILES,cytotoxicity at 10 µM [%]
1,Cc1ccc(C(=O)N2Cc3c(CN(C)C)nn(C)c3C2)cc1C,1.77
2,Cn1cc(CN2C[C@H](Oc3ncccc3F)[C@H]3OCCC[C@H]32)cn1,2.72
3,CN1CCn2c(-c3cccc(F)c3)cnc2C12CCN(CC1CC1)CC2,8.13
4,CCc1ccc(CN2CCN(c3ccc(C(N)=O)cn3)CC2)nc1,4.95
5,CC(=O)Nc1ccc(SCC(O)COCc2ccc3c(c2)OCO3)cc1 (stereo not given),3.56
6,CC(CO)(NC(=O)NCc1ccc(Br)s1)C1CC1 (stereo not given),4.68
7,CCCn1nccc1-c1cnc(CC2CCN(C(C)=O)C2)cn1 (stereo not given),-6.88
8,CC1=Nc2c(c(=O)[nH]n2C(C)C)C(c2ccsc2)S1 (stereo not given),-2.92
9,CN(Cc1ccc(-n2ccnc2)cc1)CC1CCCN1c1cccnn1 (stereo not given),-6.21
10,Cc1nnc(N2C[C@H](C(=O)NCC3CC3)[C@@H]3CCO[C@@H]3C2)s1,17.1
11,COCCNC(=O)c1nn(-c2cccc(C(C)C)c2)cc1O,-2.35
12,Cc1cc(C(F)(F)F)nc(CCNc2nc(C)nc3c2cnn3C)n1,4.79
13,Cc1cc(CC(=O)N2CCc3cc(Br)sc3C2)n[nH]1,10.2
14,Cc1nc(COCC2CNCc3nccn3C2)cs1 (stereo not given),1.79
15,O=C1CO[C@@H]2CNC[C@H]2N1CC1CC1,-95.7
16,Cc1ccc(CNC(CN2CCN(C)CC2)c2ccccc2)cc1 (stereo not given),9.19
17,COCCCNC1CCCN(c2ccc(C)nn2)C1 (stereo not given),-9.9
18,CCc1noc(CNc2ccc(C(=O)N3CCCC(C)C3)cc2C)n1 (stereo not given),-10.8
19,O=C(O)CN1CCOCC(Cc2ccc(Cl)cc2)C1 (stereo not given),-25.7
20,c1ccc(CN2CCN(c3ccc4nncn4n3)CC2)nc1,-1.1
21,c1ccc(C2CCCN(c3cncc(-n4cccn4)n3)CC2)cc1 (stereo not given),48
22,O=C(CCc1nc(-c2ccsc2)no1)NCC1CCN(C2CC2)C1 (stereo not given),3.23

row,SMILES,cytotoxicity at 10 µM [%]
1,Cc1ccc(CN2CCc3ncnc(C4CCOC4)c3CC2)s1 (stereo not given),-0.827
2,CCOC(=O)N1CCN(C(=O)C(CC)n2cccn2)CC1 (stereo not given),-0.193
3,Cc1cc(N2CCc3cncnc3C2)n2nc(C(F)(F)F)nc2n1,6.25
4,N#Cc1cn(C2CC2)c(=O)n(Cc2noc(-c3cccs3)n2)c1=O,13
5,CCN(CC)S(=O)(=O)N1CCCC1c1nnc2n1CCCCC2 (stereo not given),-6.83
6,Cc1ccccc1OC1CCN(CC(=O)Nc2cnn(C)c2C)CC1,-8.09
7,c1cncc(-c2noc(CN3CCCCC3Cn3cccn3)n2)c1 (stereo not given),-2.42
8,Cc1ccc2c(c1)OCCCC2NCc1nccn1CC(C)C (stereo not given),-0.77
9,CC(C)Nc1nc2c(s1)C(=O)CN(C(=O)NCCc1ccccc1)C2,-5.55
10,CCc1ncc2c(n1)CN(Cc1nnc(C)o1)CC2,-12.1
11,CN(C)Cc1ccnc(C2CCCN2Cc2cc3ccccc3s2)n1 (stereo not given),20.2
12,Cn1ccc(C(=O)NCc2ccc(N3CCCCC3)nc2)cc1=O,-10.8
13,Brc1cccc(-c2nnc(CNCCn3cccn3)o2)c1,-9.59
14,Cc1cc(C(=O)N2CCCC2)ccc1NCc1nc(CC(C)C)no1,-4.09
15,CSCC(C)(O)CNc1cccc(F)c1C(C)=O (stereo not given),2.19
16,CC(C)C(C)(C#N)NC(=O)Cn1cc(C(N)=O)c(-c2ccccc2)n1 (stereo not given),-8.82
17,O=C(CO)N1CCC(c2ccnc(Nc3cc(C(F)(F)F)ccn3)n2)C1 (stereo not given),18
18,O=C(NCc1ccccc1-n1cccn1)C1CC2(CCNCC2)CN1 (stereo not given),-0.413
19,CCNC(=O)C1CCN(c2nccc(C3CCCC3)n2)C1 (stereo not given),-5.6
20,CCn1ncc2c1C(COC)N(C(=O)c1cccs1)CC2 (stereo not given),-112
21,CCS(=O)(=O)N1CCN(Cc2cccnc2)c2nc(C)ccc2C1,-70.3
22,O=C(N1CCCC1)N1CCC2(CC(=O)N(c3ccc4c(c3)OCO4)C2)C1 (stereo not given),9.79

row,SMILES,cytotoxicity at 10 µM [%]
1,CC(=O)Nc1nc(CS(=O)(=O)CCCc2ccccc2)cs1,-1.2
2,CN1CCC(Cc2noc(-c3cn(Cc4ccccc4Cl)nn3)n2)CC1,-3.28
3,Cc1c(C(=O)NC(CN2CCCC2=O)c2ccccc2)cnn1C (stereo not given),-8.7
4,c1cnc(NCc2noc3c2CN(CCN2CCCC2)CC3)nc1,-7.36
5,Cc1nn(-c2ccccc2)cc1C(=O)N1CCCC1c1cnn(C)c1 (stereo not given),-1.86
6,CN(C)[C@@H]1CN(C(=O)c2ccc3ccccc3n2)C[C@H]1O,-22.5
7,N#Cc1ccc(C(=O)N2CCCC3(C=Cc4ccccc4O3)CC2)cn1 (stereo not given),11.8
8,Cn1cccc1C(=O)NC1CCN(c2ccc(OC(F)(F)F)cc2)CC1,4.87
9,O=C(c1cc2c(s1)CCCCC2)N1CCC(c2ncc[nH]2)CC1,15.7
10,Cc1cn2c(n1)CCC(NC(=O)CCCn1cncn1)C2 (stereo not given),-9.12
11,Cc1ccc(F)c(OC2CCCN(c3cnn(C)c3)C2=O)c1 (stereo not given),-6.43
12,CC(C)c1ncncc1C(=O)NCCN1CCCCC1C (stereo not given),-6.06
13,CCS(=O)(=O)N1C[C@H]2CN(Cc3ccc(OC)cc3)C(=O)[C@H]2C1,-1.34
14,O=C(C1CCOC1)N1C[C@H]2CN(Cc3cccc(F)c3)C(=O)[C@H]2C1 (stereo not given in full),-106
15,Cc1cnc(C)c(N2CCC(c3nccn3Cc3cscn3)CC2)n1,1.89
16,Cc1cc(NC(=O)CN2CCCC2c2noc(C)n2)n(C(C)(C)C)n1 (stereo not given),1.53
17,COCC1CN(C(=O)Nc2ccc(Cl)cc2Cl)CCO1 (stereo not given),4.26
18,Cc1nc(C2CCCN2C(=O)CCCOc2ccccc2C)no1 (stereo not given),-2.21
19,O=C(NCCOc1ccc(Cl)cn1)Nc1cccnc1,-2.3
20,Cc1cc2c(cc1Cl)C=CC1(CCN(C(=O)N3CCOCC3)CC1)O2,23.2
21,COCC(C)NC(=O)CN1CCC2(CC1)OCCO2 (stereo not given),7.3
22,CN(Cc1ccco1)[C@@H]1CN(CC2CCOCC2)C[C@@H]2CCCO[C@@H]21,-71.1

row,SMILES,cytotoxicity at 10 µM [%]
1,CCN(CC)C(=O)Nc1ccc(N2CCSCC2)cc1C,-8.44
2,Cc1nccn1C1CCCN(C(=O)Cn2ccc(=O)n(C)c2=O)C1 (stereo not given),-5.17
3,Cc1nsc(NC(=O)NC2(CN3CCOCC3)CCCC2)n1,3.89
4,Cc1cccc(CN2CCc3nnc(CO)n3CC2)n1,6.41
5,O=C(Nc1cccc(CNCc2cccs2)c1)C1CC1,-8.3
6,Cc1[nH]ccc1C(=O)N[C@H]1CN(CCO)C[C@@H]1C1CC1,3.07
7,CC(C)c1cc(C(=O)N2CCc3ccccc3C2C(=O)O)n(C)n1 (stereo not given),7.28
8,Cc1nc(CN2CCC3(CC2)NC(=O)CC3c2ccccc2)cs1 (stereo not given),4.33
9,CCN1CCOCC12CCN(c1cnccn1)CC2,-111
10,Cn1ccnc1CNC(=O)c1cnc(C2CCNCC2)cn1,-1.31
11,CN(C(=O)COC1CCCC1)C1CCN(CC2CCOC2)CC1 (stereo not given),-9.98
12,CN1CC(=O)N(c2cccnc2)CC12CCN(C(=O)c1cccn1C)C2 (stereo not given),1.14
13,CC(CS(C)(=O)=O)NC(=O)N1CC2(CCCC2)c2ccccc21 (stereo not given),-4.34
14,CN(Cc1cn2c(n1)CN(C1CCOC1)CC2)Cc1ccco1 (stereo not given),-2.15
15,Cc1ccc(C2(CN(C)Cc3sccc3C)CCNCC2)nc1,8.15
16,CCS(=O)(=O)c1ccc(N2CCC(NC(=O)NC(C)CO)CC2)cc1 (stereo not given),13.9
17,Cc1cncc(C(=O)N2CCCC(O)(CO)C2)c1 (stereo not given),2.09
18,O=C(NC1CC1)N1CCc2ncnc(-c3ccncc3)c2CC1,-1.04
19,Cc1cc(C(=O)N(CC(C)C)CC(O)c2ccc(F)cc2)[nH]n1 (stereo not given),-10.2
20,CC(=O)N(C)CCCc1cc(-c2ccccc2)no1,-7.16
21,Cc1nccc([C@@H]2C[C@@H]3CCN(S(C)(=O)=O)C[C@H]3O2)n1,-11.3
22,CCCc1n[nH]c(C2CN(C(=O)c3cccc4[nH]ncc34)CCO2)n1 (stereo not given),-2.87
